Assay type in all cases: functional
The nature of test [1]: Cytotoxicity against human COLO205 cells assessed as growth inhibition at 50 uM after 48 hrs by SRB assay. The note with it: COLO 205, 48 h, read-out: GI. The method, boiled down:
(§1)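 Single-concentration screen at 50 µM. Cells grew 24 h at 37 °C, then had 48 h exposure in complete medium.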

A short description of test [2]: Cytotoxicity against human THP1 cells assessed as growth inhibition at 50 uM after 48 hrs by SRB assay. Particulars: THP-1, 48 h, read-out: GI. The method, boiled down: as §1
(In SRB staining, fixed cells bind dye roughly in proportion to their protein.)

The test system of the next test is PC-3. Put plainly: Cytotoxicity against human PC3 cells assessed as growth inhibition at 50 uM after 48 hrs by SRB assay. The method, boiled down:
as §1

Test [3] in a line: Cytotoxicity against human HCT116 cells assessed as growth inhibition at 50 uM after 48 hrs by SRB assay. Particulars: HCT-116, 48 h, read-out: GI. The essentials: as §1

The source made the active and inactive calls. The rule behind the calls is not given here.

For the compound `COc1cc(/C=C/C(=O)/C=C/c2ccco2)ccc1OCc1cn(CCCCCOc2cc(=O)oc3ccccc23)nn1`, the inhibition of growth at 50 µM in test [1] is 33%; in test [2] it was 39%; in test [3] it was 37%. Besides, the “growth inhibition (GI)” value in the test with PC-3 is “inactive”.
In the same order, the values of `COc1cc(/C=C/C(=O)/C=C/c2ccco2)ccc1OCc1cn(CCCCOc2cc(=O)oc3ccccc23)nn1` are 43%, 49%, 47% and “inactive”.
`COc1cccc(/C=C/C(=O)/C=C/c2ccc(OCc3cn(CCCCCOc4cc(=O)oc5ccccc45)nn3)c(OC)c2)c1`: the inhibition of growth at 50 µM is 34% in test [1], 37% in test [2] and 36% in test [3]. Moreover, the “growth inhibition (GI)” value with PC-3 was “inactive”.
The like results for `COc1ccccc1/C=C/C(=O)/C=C/c1ccc(OCc2cn(CCCOc3cc(=O)oc4ccccc34)nn2)c(OC)c1` were, in that order, 57%, 50%, 53% and “inactive”.
As to `COc1cc(/C=C/C(=O)/C=C/c2ccco2)ccc1OCc1cn(CCCOc2cc(=O)oc3ccccc23)nn1`, the results for the inhibition of growth at 50 µM in test [1], in test [2] and in test [3] were 59%, 57% and 51%, respectively. Besides, in the test on PC-3, the “growth inhibition (GI)” value was “inactive”.
The like results for `COc1ccccc1/C=C/C(=O)/C=C/c1ccc(OCc2cn(CCCCOc3cc(=O)oc4ccccc34)nn2)c(OC)c1` were, in that order, 47%, 40%, 43% and “inactive”.
On to `COc1cccc(/C=C/C(=O)/C=C/c2ccc(OCc3cn(CCCCOc4cc(=O)oc5ccccc45)nn3)c(OC)c2)c1`, for which the inhibition of growth at 50 µM in test [1] was determined as 46%; in test [2], 47%; in test [3] it was 44%. Besides, in the test on PC-3, the “growth inhibition (GI)” value is “inactive”.
In the same order, the values of `COc1cc(/C=C/C(=O)/C=C/c2cccc3ccccc23)ccc1OCc1cn(CCCCCOc2cc(=O)oc3ccccc23)nn1` are 40%, 44%, 42% and “inactive”.
The like results for `COc1cccc(/C=C/C(=O)/C=C/c2ccc(OCc3cn(CCCOc4cc(=O)oc5ccccc45)nn3)c(OC)c2)c1` were, in that order, 52%, 58%, 55% and “inactive”.
For `COc1ccc(/C=C/C(=O)/C=C/c2ccc(OCc3cn(CCCOc4cc(=O)oc5ccccc45)nn3)c(OC)c2)cc1`, the inhibition of growth at 50 µM in test [1] is 53%; in test [2], 56%; in test [3], 54%. For the same compound, the “growth inhibition (GI)” value in the test on PC-3 is “inactive”.
Take `COc1ccc(/C=C/C(=O)/C=C/c2ccc(OCc3cn(CCCCOc4cc(=O)oc5ccccc45)nn3)c(OC)c2)cc1`: the inhibition of growth at 50 µM stood at 49% in test [1], 45% in test [2] and 40% in test [3]. Moreover, the “growth inhibition (GI)” value in the test on PC-3 is “inactive”.
On to `COc1cc(/C=C/C(=O)/C=C/c2ccccc2)ccc1OCc1cn(CCCCOc2cc(=O)oc3ccccc23)nn1`, for which the inhibition of growth at 50 µM amounted to 31% in test [1], 36% in test [2] and 34% in test [3]. For the same compound, the “growth inhibition (GI)” value in the test with PC-3 was “inactive”.
In the same order, the values of `COc1cc(/C=C/C(=O)/C=C/c2cccs2)ccc1OCc1cn(CCCCOc2cc(=O)oc3ccccc23)nn1` are 40%, 44%, 41% and “inactive”.

The values are drawn from ChEMBL document CHEMBL3797104, “Triazole tethered C5-curcuminoid-coumarin based molecular hybrids as novel antitubulin agents: Design, synthesis, biological investigation and docking studies” (Eur J Med Chem, 2016).
